In ChEMBL document CHEMBL3286396, “Discovery and Synthesis of C-Nucleosides as Potential New Anti-HCV Agents” (ACS Med Chem Lett, 2014):

How the values were obtained:
[1] = target: T1, DNA polymerase alpha catalytic subunit (Homo sapiens, UniProt P09884); assay: Inhibition of human DNA polymerase alpha
T1 sequence (P09884 whole entry): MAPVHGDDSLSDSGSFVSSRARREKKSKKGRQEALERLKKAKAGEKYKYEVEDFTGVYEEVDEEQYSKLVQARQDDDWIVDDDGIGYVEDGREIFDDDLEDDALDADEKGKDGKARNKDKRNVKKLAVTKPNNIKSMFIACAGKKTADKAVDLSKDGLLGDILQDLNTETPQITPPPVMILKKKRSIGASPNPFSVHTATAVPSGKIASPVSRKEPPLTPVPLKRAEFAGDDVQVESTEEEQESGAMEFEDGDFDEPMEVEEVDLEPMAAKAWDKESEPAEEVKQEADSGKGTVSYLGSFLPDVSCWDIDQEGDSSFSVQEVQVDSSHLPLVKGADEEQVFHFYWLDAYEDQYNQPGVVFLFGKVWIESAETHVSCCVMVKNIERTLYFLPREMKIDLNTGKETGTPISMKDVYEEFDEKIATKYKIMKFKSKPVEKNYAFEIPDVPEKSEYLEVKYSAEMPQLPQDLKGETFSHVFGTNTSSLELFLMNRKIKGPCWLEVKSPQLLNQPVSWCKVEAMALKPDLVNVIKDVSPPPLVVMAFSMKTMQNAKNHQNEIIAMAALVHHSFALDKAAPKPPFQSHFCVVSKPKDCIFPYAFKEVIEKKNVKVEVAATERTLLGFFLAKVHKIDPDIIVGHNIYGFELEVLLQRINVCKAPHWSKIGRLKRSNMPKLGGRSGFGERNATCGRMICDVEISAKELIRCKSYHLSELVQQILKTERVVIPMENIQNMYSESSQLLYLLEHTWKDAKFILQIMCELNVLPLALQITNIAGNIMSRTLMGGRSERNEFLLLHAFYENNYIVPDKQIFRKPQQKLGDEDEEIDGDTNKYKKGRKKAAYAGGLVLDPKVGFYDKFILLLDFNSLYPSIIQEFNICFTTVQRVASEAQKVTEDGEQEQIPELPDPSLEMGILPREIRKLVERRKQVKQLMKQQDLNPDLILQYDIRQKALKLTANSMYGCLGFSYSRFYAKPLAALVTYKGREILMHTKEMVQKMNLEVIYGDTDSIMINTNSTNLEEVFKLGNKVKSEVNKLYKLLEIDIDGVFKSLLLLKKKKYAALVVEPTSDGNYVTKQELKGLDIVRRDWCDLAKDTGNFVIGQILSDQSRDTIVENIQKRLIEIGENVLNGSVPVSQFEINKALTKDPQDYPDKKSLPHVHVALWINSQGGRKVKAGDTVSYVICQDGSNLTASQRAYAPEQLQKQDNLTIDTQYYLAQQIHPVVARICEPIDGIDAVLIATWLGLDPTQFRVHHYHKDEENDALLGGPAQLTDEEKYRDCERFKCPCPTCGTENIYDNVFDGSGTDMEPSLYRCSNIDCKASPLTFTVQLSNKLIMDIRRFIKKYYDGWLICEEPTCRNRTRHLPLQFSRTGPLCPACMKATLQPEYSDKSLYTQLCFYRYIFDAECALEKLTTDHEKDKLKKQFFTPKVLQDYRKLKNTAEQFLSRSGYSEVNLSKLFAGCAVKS
Summary of the method: (§1)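 The nucleoside was tested in its triphosphate form against human DNA polymerases α, β and γ.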

[2] = target: DNA polymerase beta (Homo sapiens, UniProt P06746); assay: Inhibition of human DNA polymerase beta; summary of the method: as §1
[3] = target: T2, DNA polymerase subunit gamma-1 (Homo sapiens, UniProt P54098); assay: Inhibition of human DNA polymerase gamma; summary of the method: as §1
T2 sequence (P54098 whole entry): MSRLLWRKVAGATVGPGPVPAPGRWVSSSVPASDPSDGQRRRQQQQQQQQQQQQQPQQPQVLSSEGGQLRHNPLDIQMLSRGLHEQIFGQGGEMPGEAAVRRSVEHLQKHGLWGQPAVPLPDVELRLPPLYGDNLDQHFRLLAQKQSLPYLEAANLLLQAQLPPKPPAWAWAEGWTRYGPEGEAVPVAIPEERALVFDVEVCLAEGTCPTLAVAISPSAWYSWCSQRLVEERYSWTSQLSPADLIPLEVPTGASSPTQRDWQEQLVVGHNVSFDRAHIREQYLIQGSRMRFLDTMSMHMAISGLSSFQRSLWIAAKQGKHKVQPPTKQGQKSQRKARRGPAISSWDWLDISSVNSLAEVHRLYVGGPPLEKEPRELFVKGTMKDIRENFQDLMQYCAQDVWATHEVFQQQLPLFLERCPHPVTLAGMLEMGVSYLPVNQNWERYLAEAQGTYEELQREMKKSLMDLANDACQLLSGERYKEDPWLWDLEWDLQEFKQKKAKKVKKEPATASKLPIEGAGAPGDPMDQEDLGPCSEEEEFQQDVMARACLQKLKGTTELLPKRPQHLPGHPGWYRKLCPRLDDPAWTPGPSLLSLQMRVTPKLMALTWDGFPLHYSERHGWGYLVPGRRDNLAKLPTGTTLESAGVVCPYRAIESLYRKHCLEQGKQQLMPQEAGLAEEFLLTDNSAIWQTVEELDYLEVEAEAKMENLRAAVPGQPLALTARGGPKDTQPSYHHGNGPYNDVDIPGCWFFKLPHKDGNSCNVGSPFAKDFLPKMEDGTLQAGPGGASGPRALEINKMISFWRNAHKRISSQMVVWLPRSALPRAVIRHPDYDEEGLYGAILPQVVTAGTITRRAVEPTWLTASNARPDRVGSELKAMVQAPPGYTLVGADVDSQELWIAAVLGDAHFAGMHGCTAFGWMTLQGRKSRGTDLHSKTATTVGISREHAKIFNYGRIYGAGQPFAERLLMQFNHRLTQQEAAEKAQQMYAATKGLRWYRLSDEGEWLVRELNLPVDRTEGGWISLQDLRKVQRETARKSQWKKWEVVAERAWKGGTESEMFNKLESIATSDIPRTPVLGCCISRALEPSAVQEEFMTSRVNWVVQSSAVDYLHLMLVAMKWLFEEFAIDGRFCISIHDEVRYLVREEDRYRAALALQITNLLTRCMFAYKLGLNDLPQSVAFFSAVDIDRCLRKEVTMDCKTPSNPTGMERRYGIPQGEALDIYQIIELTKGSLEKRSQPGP

[4] = tested on: Hepatitis C virus; assay: Antiviral activity against Hepatitis C virus genotype 1b infected in human HuH7 cells assessed as inhibition of subgenomic replicon RNA replication after 72 hrs by luciferase reporter assay; type: functional, cell-based, Hepacivirus hominis; settings: Huh-7, 72 h
[5] = Cytotoxicity against human HuH7 cells by MTT assay; type: cell-based, Huh-7
Summary of the method: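 Huh-7-derived HCV replicon cell lines were used, with MTT as the vital dye read-out.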

[6] = Inhibition of N-terminal His6-tagged Hepatitis C virus genotype 1b isolate Con1 NS5B RNA-dependent RNA polymerase activity by plate reader analysis
[7] = tested on: Hepatitis C virus; assay: Antiviral activity against Hepatitis C virus assessed as inhibition of subgenomic replicon RNA replication; type: functional, organism-based, Hepacivirus hominis
[8] = Inhibition of Hepatitis C virus NS5B RNA-dependent RNA polymerase activity; design: species or system Hepacivirus hominis

For `C[C@@]1(O)[C@H](O)[C@@H](COP(=O)(O)OP(=O)(O)OP(=O)(O)O)O[C@H]1c1ccc2c(N)ncnn12`, the IC50 [1] was > 100 µM, the IC50 [2] was > 100 µM and the IC50 [3] was > 100 µM.

For `C[C@@]1(O)[C@H](O)[C@@H](CO)O[C@H]1c1cnn2c(N)ncnc12`, the EC50 [4] was > 100 µM, the CC50 [5] was > 100 µM and the IC50 [6] was 33 µM.

With `C[C@@]1(O)[C@H](O)[C@@H](CO)O[C@H]1c1cnc2c(=O)[nH]c(N)nn12` the EC50 [4] was > 100 µM, the CC50 [5] was > 100 µM and the IC50 [6] was 0.31 µM.

In the case of `C[C@@]1(O)[C@H](O)[C@@H](CO)O[C@H]1n1ccc2c(O)nc(N)nc21`, the EC50 [7] is reported as > 50 µM.

In the case of `C[C@@]1(O)[C@H](O)[C@@H](CO)O[C@H]1c1ccc2c(=O)[nH]c(N)nn12`, the EC50 [4] is reported as > 100 µM, the CC50 [5] is reported as > 100 µM and the IC50 [6] is reported as 0.21 µM.

With `C[C@@]1(O)[C@H](O)[C@@H](CO)O[C@H]1n1ccc2c(N)ncnc21` [BETA-2'-C-METHYL-7-DEAZA-ADENOSINE] the EC50 [4] was 0.2 µM, the EC50 [7] was 0.3 µM and the CC50 [5] was > 100 µM. For the same compound, the IC50 [8] was 0.07 µM and the IC50 [6] was 0.2 µM.

`C[C@@]1(O)[C@H](O)[C@@H](CO)O[C@H]1n1cnc2c(=O)[nH]c(N)nc21` [2'-B-METHYL-GUANOSINE] gave an EC50 [7] of 2 µM.

In the case of `C[C@@]1(O)[C@H](O)[C@@H](CO)O[C@H]1c1cnc2c(N)ncnn12`, the EC50 [4] is reported as 1.3 µM, the CC50 [5] is reported as 34 µM and the IC50 [6] is reported as 0.55 µM.
